Compound activity from PubChem.
HCV core dimer = inhibitors of HCV core protein dimerization, primary screen, biochemical, TR-FRET, high-throughput. TR-FRET GST/Flag-core106 dimerization, 1536-well. AID 1899, 2009. inhibition, % at 5 µM. 0.33% of 300,000 active;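 active means inhibition above the mean of all tested compounds plus 3 SD, set per screening campaign, cut at about 45% in these data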
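System: GST/Flag-tagged HCV core106 proteins. Incubation: compound-protein-antibody incubation 4 h at 22.5 °C. Technique: HTRF with 340 nm excitation, 617/671 nm emission. Medium: KF-containing HEPES buffer, pH 7.45, DTT, CHAPS, BSA. Read-out: inhibition (%) from 671 over 617 nm ratio. Also added: Eu(K)-anti-GST 90 ng/mL plus XL665-anti-Flag 1 µg/mL.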
rCAG binder = binders of r(CAG) RNA repeats, primary screen, biochemical, fluorescence | r(CAG) RNA repeat, TO-PRO-1 dye displacement fluorescence | inhibition, % at 3 µM | 1.3% of 370,000 active;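 active means inhibition above the plate cutoff, the mean of all test compounds on that plate plus 3 SD, cut at about 35% in these data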;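 further: 0% = DMSO alone and 100% = 100 µM mitoxantrone as full dye displacement; higher means more dye released from RNA so lower well fluorescence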
ABHD5-PLIN5 inh = ABHD5-PLIN5 interaction inhibitors, primary screen, cell lysate, split luciferase complementation, luminescence; Perilipin-5 (Homo sapiens) + 1-acylglycerol-3-phosphate O-acyltransferase ABHD5 (Homo …; Split G. princeps luciferase complementation, 4 h; inhibition, % at 4 µM; 0.78% of 360,000 active; AID 602281, 2012;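 active means inhibition above the mean inhibition across every tested compound plus 3 SD, cut at about 22% in these data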;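 further: 0% = DMSO only wells and the 100% control is not disclosed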
Target sequence (Q00G26 whole entry, looked up): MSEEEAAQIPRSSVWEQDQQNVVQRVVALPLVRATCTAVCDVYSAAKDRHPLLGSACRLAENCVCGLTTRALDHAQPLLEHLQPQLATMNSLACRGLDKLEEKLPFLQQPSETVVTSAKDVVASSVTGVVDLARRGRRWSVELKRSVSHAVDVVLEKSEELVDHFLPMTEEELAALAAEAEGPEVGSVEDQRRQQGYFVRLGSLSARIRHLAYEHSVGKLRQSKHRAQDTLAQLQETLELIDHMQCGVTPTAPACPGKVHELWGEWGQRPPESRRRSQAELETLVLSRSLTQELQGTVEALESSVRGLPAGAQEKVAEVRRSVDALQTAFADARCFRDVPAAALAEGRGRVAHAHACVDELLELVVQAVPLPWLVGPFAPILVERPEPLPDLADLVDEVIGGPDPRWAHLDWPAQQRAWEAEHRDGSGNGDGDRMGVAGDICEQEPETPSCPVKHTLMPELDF
Target sequence (Q8WTS1 whole entry, looked up): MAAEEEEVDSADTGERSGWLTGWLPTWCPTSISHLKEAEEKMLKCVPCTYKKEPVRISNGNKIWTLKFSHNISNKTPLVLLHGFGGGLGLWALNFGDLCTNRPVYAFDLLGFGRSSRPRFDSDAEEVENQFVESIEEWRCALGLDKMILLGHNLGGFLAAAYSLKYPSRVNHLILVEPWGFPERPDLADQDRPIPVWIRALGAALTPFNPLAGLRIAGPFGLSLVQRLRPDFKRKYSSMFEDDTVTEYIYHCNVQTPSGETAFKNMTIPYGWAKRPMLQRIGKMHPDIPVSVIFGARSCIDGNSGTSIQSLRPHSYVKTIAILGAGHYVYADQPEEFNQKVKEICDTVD
NadD inh = inhibitors of S. aureus NadD, primary screen, biochemical, colorimetric, uHTS | Nicotinate-nucleotide adenylyltransferase NadD (Staphylococcus aureus N315) | purified NadD enzyme, colorimetric absorbance read-out | inhibition, % at 20 µM | 0.78% of 360,000 active | AID 602399, 2012; in the data active means inhibition above about 26%
NadD inh conf = inhibitors of S. aureus NadD, confirmation, biochemical, colorimetric, single concentration | shares compounds with NadD inh | purified S. aureus NadD, colorimetric enzyme assay | inhibition, % at 20 µM | 13% of 2,000 active | AID 624309, 2012; in the data active means inhibition mostly above about 42%, no sharp cut-off; inactive means mostly below about 42%
* hit, by the source's call; . = no result shown. Only some compounds are listed: those with a hit (about 2.6% of all), similar ones and a draw of the others.

SMILES | HCV core dimer | rCAG binder | ABHD5-PLIN5 inh | NadD inh | NadD inh conf
C=CCCC1CN(Cc2ccc(OC)cc2)S(=O)(=O)c2c(Oc3ccc(OC)cc3)cccc2O1 (configuration not stated) | . | 9.4 | . | . | .
COc1cc2c(cc1OC)C1(Nc3c-2c(Cc2ccccc2)nn3-c2ccccc2)C(=O)Nc2ccccc21 (configuration not stated) | 58.2* | 17.3 | -1.2 | 44.7* | 40.9
CC1(C)CC(=O)C2=C(C1)NC1=C(C(=O)c3ccccc31)C2c1ccccc1 (configuration not stated) | -13.4 | 10.7 | 10.2 | 2.5 | .
O=C(O)c1ccc(-c2nc(-c3ccccc3)c(-c3cccs3)[nH]2)cc1 | 13.8 | 2.6 | -2.2 | -5.7 | .
C/C(=C/c1ccccc1)C(=O)N1CCN(c2ccccc2F)CC1 | 5.5 | -6.0 | -4.3 | 6.1 | .
CN1OC[C@@H]2CN(C(=O)CCc3ccccc3)[C@H](c3ccccc3Br)C[C@@H]21 | . | 0.0 | 4.5 | -0.5 | .
COc1ccc(/C=C(\NC(=O)c2ccc(OC)cc2)C(=O)Nc2ccc(C(=O)O)cc2)cc1 | . | 16.8 | -1.3 | -4.8 | .
CCOc1ccccc1NC(=O)CSC1=C(C#N)C(c2ccco2)C(C(=O)Nc2nc3ccccc3s2)=C(C)N1 (configuration not stated) | 17.2 | 16.1 | 9.3 | 41.9* | 28.7
N#CCC[C@H]1CC[C@]2(CCCN(C(=O)c3ccc4ccccc4n3)C2)O1 | . | 1.3 | . | . | .
CCn1c2ccccc2c2cc(N=C3SC(CC(=O)Nc4ccccc4)C(=O)N3C)ccc21 (configuration not stated) | 19.1 | 2.0 | -1.5 | 30.7* | 19.1
Cc1ccc(Cl)cc1N1CCN(S(=O)(=O)c2ccc3[nH]c(=O)c(=O)[nH]c3c2)CC1 | 25.9 | 12.2 | 1.3 | 37.4* | 49.0*
COc1ccc(C=CC(=O)c2ccc(OC)c(OC)c2)cc1O | . | 16.3 | 14.8 | 0.0 | .
Cc1ccc(NC(=O)c2cc(-c3ccco3)nc3ccccc23)cc1S(=O)(=O)N1CCOCC1 | 69.1* | 16.5 | 3.6 | 63.3* | 60.3*
CCCCC1=CC2=CC(=O)C(C)(OC(=O)C3CCCC3)C(=O)C2=CO1 (configuration not stated) | 10.8 | 29.6 | 6.6 | 53.0* | 29.4
COc1ccc(C)cc1S(=O)(=O)Nc1cccc(-c2ccc(N3CCCCCC3)nn2)c1 | 17.5 | 10.2 | 1.4 | 30.8* | 27.5
CCOc1ccc(C2C(C#N)=C(N)N(c3sc4c(c3C#N)CCCC4)C3=C2C(=O)CCC3)cc1 (configuration not stated) | 55.3* | 13.0 | -1.7 | 55.5* | 12.9
CC(C)[C@H]1/C(=C/C2CC2)N2C(=O)C[C@@H](c3ccccc3)N=C2N1Cc1ccc2c(c1)OCO2 | . | 5.9 | . | . | .
O=C1NC(=O)/C(=C/c2ccccc2Oc2ccc(Cl)cc2)S1 | 16.5 | 19.1 | 0.8 | 5.0 | .
Cc1ccc(S(=O)(=O)Nc2cccc(-c3ccc(N4CCCCCC4)nn3)c2)cc1C | 11.9 | 16.4 | 5.9 | 42.5* | 35.9
CC(c1nc2ccccc2n1Cc1ccccc1)n1c(-c2cnccn2)nc2ccccc21 (configuration not stated) | . | 3.1 | 15.6 | . | .
CCCN1C(=O)c2[nH]nc(-c3cc(Cl)c(C)cc3O)c2C1c1ccc(O)c(OC)c1 (configuration not stated) | 0.9 | 12.2 | -1.4 | 3.5 | .
CN(C(=O)c1ccccc1OCC(=O)Nc1ccc(Br)cc1)c1ccccc1 | . | 0.8 | . | . | .
S=C(Nc1ccc(Oc2ccc(NC(=S)NC3CCCCC3)cc2)cc1)NC1CCCCC1 | 37.1 | 19.4 | -4.9 | 34.7* | 31.0
N=C1S/C(=C\c2ccc(-c3cccc(Cl)c3)o2)C(=O)N1c1nccs1 | 17.0 | 15.4 | -2.1 | 75.7* | 2.5
CC(C)C[C@@H](CN1CCC[C@@H]1CN1C(=S)NC[C@@H]1Cc1ccc(O)cc1)N1C[C@H](Cc2ccc(O)cc2)N(CCc2ccccc2)C1=S | . | 12.3 | 9.3 | 39.7* | 27.8
SMILES | HCV core dimer | rCAG binder | ABHD5-PLIN5 inh | NadD inh | NadD inh conf
COC(=O)C1CN(Cc2ccc(C)cc2)CCS(=O)(=O)N1Cc1cn(Cc2ccc(C)cc2)nn1 (configuration not stated) | . | 2.1 | . | . | .
CCOC(=O)c1ccc(N=C2C(=S)N(c3ccc(C(=O)OCC)cc3)C(=N)N2/N=C/c2ccccc2)cc1 | 13.8 | 12.1 | -21.4 | 39.1* | 13.2
CN(C)c1ccc(/C=N\NC(=S)SCN2C(=O)C3CCC(C)(C2=O)C3(C)C)cc1 (configuration not stated) | 35.8 | 13.3 | -4.2 | 29.3* | 16.8
Cc1cc(C(=O)N2CCN(C/C=C/c3ccccc3)CC2)cs1 | -0.9 | . | 4.3 | 12.3 | .
Cn1cc(C(=O)c2ccc(Cl)cc2Cl)cc1C(=O)N/N=C(\N)COc1ccc(F)cc1 | 9.3 | 4.3 | 4.3 | 8.6 | .
COc1ccc(N2C(=O)/C(=C\c3ccco3)N=C2SCC(=O)NC(C)(C)C)cc1Cl | 19.2 | 6.0 | 3.8 | 30.6* | 11.8
O=C(CSc1ncnc2scc(-c3ccccc3)c12)N1CCN(Cc2ccc3c(c2)OCO3)CC1 | -39.7 | 5.9 | -2.3 | 38.3* | 15.3
O=S1(=O)C=CCN1Cc1cn(Cc2ccc(Cl)cc2)nn1 | . | 0.5 | . | . | .
CCSc1ncc(Cl)c(C(=O)Nc2ccc(S(=O)(=O)Nc3ncccn3)cc2)n1 | 2.2 | 0.3 | 0.9 | -5.3 | .
N#Cc1ccc(Oc2ccc(-c3nc4ccccc4nc3-c3ccccc3)cc2)cc1C#N | 5.5 | 3.1 | 3.3 | -2.4 | .
O=[N+]([O-])c1ccc(C=NNC(=S)NN=Cc2ccc([N+](=O)[O-])cc2)cc1 | . | 11.3 | -10.2 | 34.6* | 4.9
O=C(Nc1cccc(Cl)c1)OC1CCC12CCC(c1ccccc1)CC2 (configuration not stated) | . | -0.3 | . | . | .
CC12CCC(/C(=C/NNc3ccc([N+](=O)[O-])cc3[N+](=O)[O-])C1=O)C2(C)C (configuration not stated) | . | 5.2 | -5.2 | -6.6 | .
CCCCn1c(-c2ccc(C(C)(C)C)cc2)nc2cc3[nH]c(=O)c(C(C)C)nc3cc21 | 19.4 | 17.1 | 1.2 | 35.7* | 4.3
Nc1c(S(=O)(=O)c2ccccc2)c2nc3ccccc3nc2n1/N=C/c1cccc(O)c1 | 29.5 | 13.0 | -5.4 | 46.9* | 17.5
COC(=O)c1ccc(NC(=O)COc2ccccc2OC)cc1 | 0.6 | -0.1 | 2.9 | 6.5 | .
CCC1CSC(Nc2ccc(C(=O)/C=C/c3ccc(OC)c(OC)c3)cc2)=N1 (configuration not stated) | -33.8 | 3.0 | 16.6 | 9.5 | .
CC(C)=CCC/C(C)=C/CNC(=O)C[C@H]1C[C@H](C(=O)N2CCOCC2)[C@@]2(CCC3CCCC3)c3[nH]c4cc(-c5ccco5)ccc4c3CCN2C1=O | . | 20.0 | 8.2 | 45.9* | 11.5
COc1cc2c(cc1NC(=O)C(C)N1CCN(S(=O)(=O)c3ccccc3[N+](=O)[O-])CC1)oc1ccccc12 (configuration not stated) | 11.8 | 3.8 | 5.7 | 37.6* | -0.6
COC(=O)c1ccc(NC(=O)COc2ccc(C3C(C#N)=C(N)Oc4c3ccc3ccccc43)cc2OC)cc1 (configuration not stated) | 23.2 | 23.9 | -7.2 | 51.1* | 29.3
